Key:
[1] = biological target: T1, Voltage-gated L-type calcium channel (Rattus norvegicus, UniProt P22002+Q02485+P27732); assay: Inhibition of [3H]isradipine binding to L-type [Ca2+] channel of rat brain membranes; assay type: cell membranes, Membrane
Procedure, shortened: (§1)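 Rat brain membranes (~100 μg protein) incubated 1 h at 25 °C with 0.1 nM [3H]isradipine and varying competitor in 50 mM Tris, pH 7.4. Nonspecific binding with 10 μM nitrendipine.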

Adenosine receptor A2a = Adenosine receptor A2a (Rattus norvegicus, UniProt P30543); assay: Displacement of [3H]-CGS- 21680 binding to Adenosine A2A receptor in rat striatal membranes; assay type: cell membranes, Membrane
Procedure, shortened: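 Adenosine deaminase (3 units/mL) present during preparation, 30 min preincubation at 30 °C and incubation. At least five competitor concentrations over 3 orders of magnitude.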

[2] = biological target: T2, Adenosine receptor A3 (Rattus norvegicus) (UniProt P28647); assay: Inhibition of adenylyl cyclase by A3 agonist IB-MECA(10e-6M) in CHO cell membranes expressing rat Adenosine A3 receptor; assay type: functional, cell-based
T2 sequence (whole entry): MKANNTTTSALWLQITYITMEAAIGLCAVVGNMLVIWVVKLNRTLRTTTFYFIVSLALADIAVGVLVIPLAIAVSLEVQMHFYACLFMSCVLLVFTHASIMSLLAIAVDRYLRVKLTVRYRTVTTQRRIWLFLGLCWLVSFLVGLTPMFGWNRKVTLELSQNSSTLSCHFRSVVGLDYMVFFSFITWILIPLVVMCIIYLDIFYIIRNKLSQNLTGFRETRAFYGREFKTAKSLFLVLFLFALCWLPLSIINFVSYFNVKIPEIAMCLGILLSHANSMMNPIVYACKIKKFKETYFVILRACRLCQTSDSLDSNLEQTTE
Procedure, shortened: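 Membranes from CHO cells stably expressing rat A3 receptor. Stimulated with 1 μM forskolin and [α-32P]ATP. Test compounds at 10 μM against the stated IB-MECA concentration. Stop buffer contained [3H]cyclic AMP. Reported as percent inhibition; significance by t-test.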

Adenosine receptor A3 [3] = biological target: T3, Adenosine receptor A3 (Rattus norvegicus, UniProt P28647); assay: Binding affinity against rat Adenosine A3 receptor from CHO cells; assay type: cell-based
T3 sequence (P28647 whole entry): T2 sequence (whole entry)
Procedure, shortened: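 CHO cell membranes stably expressing cloned rat A3 receptor. Nonspecific binding defined with 100 μM R-PIA. Filtration assay. IC50 converted to Ki by Cheng–Prusoff.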

[4] = biological target: T4, Equilibrative nucleoside transporter 1 (Rattus norvegicus, UniProt O54698); assay: Ability to displace radioligand from Na+ independent Adenosine transporter in rat
T4 sequence (O54698 whole entry): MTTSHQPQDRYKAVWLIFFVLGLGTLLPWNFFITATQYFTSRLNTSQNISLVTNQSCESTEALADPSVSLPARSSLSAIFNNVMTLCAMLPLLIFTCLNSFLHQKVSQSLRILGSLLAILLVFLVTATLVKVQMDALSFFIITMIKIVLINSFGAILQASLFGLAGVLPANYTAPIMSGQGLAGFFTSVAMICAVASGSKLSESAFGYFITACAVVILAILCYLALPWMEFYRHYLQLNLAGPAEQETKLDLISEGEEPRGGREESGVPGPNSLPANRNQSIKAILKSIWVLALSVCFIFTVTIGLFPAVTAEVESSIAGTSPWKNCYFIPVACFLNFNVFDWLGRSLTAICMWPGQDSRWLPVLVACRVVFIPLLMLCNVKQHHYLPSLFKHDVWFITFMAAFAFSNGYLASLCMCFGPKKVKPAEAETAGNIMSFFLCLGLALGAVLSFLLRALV
Procedure, shortened: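 Rat forebrain membranes incubated 30 min at 23 °C with 0.7 nM [3H]NBI and varying competitor concentrations in 50 mM Tris, pH 7.4. Ki or percent of specific binding displaced.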

Adenosine receptor A1 = biological target: T5, Adenosine receptor A1 (Rattus norvegicus, UniProt P25099); assay: (§2) Displacement of [3H](R)-PIA binding to Adenosine A1 receptor in rat brain membranes; assay type: cell membranes
T5 sequence (P25099 whole entry): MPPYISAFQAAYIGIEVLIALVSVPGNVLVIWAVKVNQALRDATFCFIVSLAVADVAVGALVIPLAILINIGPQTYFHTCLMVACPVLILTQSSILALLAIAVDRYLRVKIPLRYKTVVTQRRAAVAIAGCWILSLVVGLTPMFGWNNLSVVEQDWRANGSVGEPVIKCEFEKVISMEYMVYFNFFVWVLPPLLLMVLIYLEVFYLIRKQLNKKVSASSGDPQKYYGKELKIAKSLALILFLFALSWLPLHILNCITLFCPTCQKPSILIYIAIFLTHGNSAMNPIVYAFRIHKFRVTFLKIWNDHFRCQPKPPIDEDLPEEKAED

Adenosine receptor A3 [5] = biological target: T6, Adenosine receptor A3 (Homo sapiens, UniProt P0DMS8); assay: Displacement of [125]AB-MECA binding to human Adenosine A3 receptor expressed in HEK cells; assay type: cell-based, HEK293
T6 sequence (P0DMS8 whole entry): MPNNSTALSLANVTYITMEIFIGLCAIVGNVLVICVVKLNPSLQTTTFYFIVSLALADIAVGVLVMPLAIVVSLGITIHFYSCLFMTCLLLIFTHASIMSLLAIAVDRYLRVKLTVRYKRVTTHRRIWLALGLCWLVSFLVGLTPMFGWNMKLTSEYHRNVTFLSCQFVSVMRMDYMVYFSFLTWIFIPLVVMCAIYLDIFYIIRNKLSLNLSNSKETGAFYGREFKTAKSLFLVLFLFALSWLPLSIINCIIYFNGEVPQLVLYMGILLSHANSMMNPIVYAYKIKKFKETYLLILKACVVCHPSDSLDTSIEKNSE

[6] = biological target: T7, Adenosine receptor A1 (Rattus norvegicus) (UniProt P25099); assay: as §2; assay type: cell membranes; conditions: concentration not given here
T7 sequence (whole entry): T5 sequence (P25099 whole entry)
Procedure, shortened: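 Rat cerebral cortex membranes with [3H]-(R)-PIA. Adenosine deaminase (3 units/mL) present during membrane preparation, during a 30 min preincubation at 30 °C and during incubation. Competitor at ≥5 concentrations spanning 3 log units, DMSO ≤2%.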

[7] = biological target: Adenosine receptor A2a (Rattus norvegicus) (UniProt P30543); assay: Displacement of [3H]-CGS- 21680 from Adenosine A2A receptor in rat striatal membranes; assay type: cell membranes; conditions: Membrane, concentration not given here
Procedure, shortened: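 Rat striatal membranes with [3H]CGS 21680. Adenosine deaminase (3 units/mL) present during preparation, 30 min preincubation at 30 °C and incubation. At least five competitor concentrations over 3 orders of magnitude.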

[8] = biological target: T1, Voltage-gated L-type calcium channel; assay: Inhibition of [3H]-isradipine binding to L-type [Ca2+] channel of rat brain membranes; assay type: cell membranes, Membrane; procedure, shortened: as §1

Chain of Adenosine receptor A2a (P30543 whole entry): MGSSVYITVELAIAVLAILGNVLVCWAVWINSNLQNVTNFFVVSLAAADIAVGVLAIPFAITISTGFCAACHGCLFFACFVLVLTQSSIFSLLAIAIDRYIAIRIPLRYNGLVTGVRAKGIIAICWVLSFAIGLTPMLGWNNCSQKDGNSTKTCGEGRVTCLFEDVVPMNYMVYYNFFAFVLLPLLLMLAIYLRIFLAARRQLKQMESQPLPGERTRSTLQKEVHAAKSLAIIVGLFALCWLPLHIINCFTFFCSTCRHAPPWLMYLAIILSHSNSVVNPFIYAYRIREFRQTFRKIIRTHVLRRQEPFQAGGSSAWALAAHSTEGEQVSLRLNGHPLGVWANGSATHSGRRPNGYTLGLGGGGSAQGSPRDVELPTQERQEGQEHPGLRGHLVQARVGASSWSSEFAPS
Chain of Adenosine receptor A2a (Rattus norvegicus) (P30543 whole entry): as above

Ki (Adenosine receptor A2a; read-out: Ki) | Structure (SMILES) | further results
4.77 µM | CCOC(=O)C1=C(c2ccccc2)N=C(C)/C(=C(/O)OCC)C1/C=C/c1ccccc1 (centres undefined) | Inhibition [1]: < 10%
38 µM | CCCCC1=C(C(=O)OCC)C(C)/C(=C(/O)OCC)C(C)=N1 (centres undefined) | –
– | COC(=O)C1=C(C)NC(C)=C(C(=O)OCCN(C)Cc2ccccc2)C1c1cccc([N+](=O)[O-])c1 (centres undefined) [NICARDIPINE] | inhibition [2]: 27.2%; Ki (Adenosine receptor A3 [3]): 11 µM; Ki [4]: 5.36 µM
7.1 µM | CCO/C(O)=C1/C(C)=NC(C)=C(C(=O)OCCSc2ccccc2)C1C (centres undefined) | –
5.27 µM | CCO/C(O)=C1\C(C)=NC(C)=C(C(=O)OC)C1c1ccc2c(c1)OCO2 (centres undefined) | Ki (Adenosine receptor A1): 3.66 µM; Ki (Adenosine receptor A3 [5]): 4.58 µM
6.71 µM | CCO/C(O)=C1\C(C)=NC(C)=C(C(=O)OC)C1CCc1ccccc1 (centres undefined) | –
56.8 µM | CCO/C(O)=C1\C(C)=NC(C)=C(C(=O)OC)C1c1ccc(O)c(OC)c1 (centres undefined) | –
35.6 µM | CCO/C(O)=C1\C(C)=NC(C)=C(C(=O)OC)C1c1ccc([N+](=O)[O-])cc1 (centres undefined) | inhibition [6]: 37%
2.74 µM | CCOC(=O)C1=C(C)NC(C)=C(C(=O)OC)C1c1ccccc1 (centres undefined) | –
9.56 µM | CCO/C(O)=C1\C(C)=NC(C)=C(C(=O)OC)C1CC (centres undefined) | –
35.9 µM | CCOC(=O)C1=C(c2ccccc2)N=C(C)/C(=C(\O)OCC)C1C (stereo in doubt; 27) | Inhibition [1]: 17%
9.72 µM | CO/C(O)=C1/C(C)=NC(C)=C(C(=O)OCc2ccccc2)C1C (centres undefined) | –
– | COCCO/C(O)=C1\C(C)=NC(C)=C(C(=O)OC)C1C (centres undefined) | inhibition [7]: 37%
46.1 µM | CCO/C(O)=C1\C(C)=NC(C)=C(C(=O)OC)C1C (stereo in doubt; 1) | –
– | COC(=O)C1=C(C)NC(C)=C(C(=O)OCCCN2CCC(c3ccccc3)(c3ccccc3)CC2)[C@@H]1c1cccc([N+](=O)[O-])c1 [DEXNIGULDIPINE] | Ki (Adenosine receptor A2a): Not Active
12.7 µM | CCO/C(O)=C1\C(C)=NC(C)=C(C(=O)OC)C1c1ccc(OC)cc1 (centres undefined) | –
20.7 µM | CCO/C(O)=C1\C(C)=NC(C)=C(C(=O)OC)C1c1ccccc1C(F)(F)F (centres undefined) | –
49.3 µM | CCOC(=O)C1=C(C)NC(C)=C(C(=O)OC)C1/C=C/c1ccccc1 (centres undefined) | Ki [8]: 0.694 µM; Ki (Adenosine receptor A1): 16.1 µM; Ki (Adenosine receptor A3 [5]): 0.67 µM; Ki (Adenosine receptor A3 [3]): 12.1 µM
11.5 µM | CCCC1C(C(=O)OCC)=C(C)N=C(C)/C1=C(\O)OC (centres undefined) | –
– | CCOC(=O)C1=C(C)NC(C)=C(C(=O)OC)C1C#Cc1ccccc1 (centres undefined) | Inhibition [1]: 23%
28.4 µM | CCOC(=O)C1=C(c2ccccc2)N=C(C)/C(=C(\O)OCC)C1C (stereo in doubt; 30) | Inhibition [1]: < 10%
8.96 µM | CCO/C(O)=C1\C(C)=NC(C)=C(C(=O)OC)C1C (stereo in doubt; 29) | –
23.1 µM | CCO/C(O)=C1\C(C)=NC(C)=C(C(=O)OC)C1CC(C)CCC=C(C)C (centres undefined) | –
71 µM | COc1ccc(C2C=CNC=C2)cc1 | –

Structure (SMILES) | Ki (Adenosine receptor A2a; read-out: Ki) | further results
CCOC(=O)C1=C(C)NC(C)=C(C(=O)OC)C1c1cccc([N+](=O)[O-])c1 (centres undefined) [NITRENDIPINE] | 23 µM | Ki (Adenosine receptor A1): 8.96 µM; Ki (Adenosine receptor A3 [5]): 8.3 µM

— ChEMBL document CHEMBL1129250, “Interaction of 1,4-dihydropyridine and pyridine derivatives with adenosine receptors: selectivity for A3 receptors” (J Med Chem, 1996)
